Assay results gathered from unrelated publications.
Organism: Klebsiella pneumoniae
Effect on: microbial growth

SMILES	assay	system	conditions	MIC
Cc1nnc(SCC2=C(C(=O)O)N3C(=O)[C@@H](NC(=O)Cn4cnnn4)[C@H]3SC2)s1	broth dilution	ATCC43816		1 µg/mL
CC1(C)S[C@@H]2[C@H](NC(=O)[C@H](N)c3ccccc3)C(=O)N2[C@H]1C(=O)O	broth dilution	ATCC13883		> 64 µg/mL
N[C@@H](Cc1c[nH]c2ccc(Cl)cc12)C(=O)O		MGH78578	18 h	> 200 µM
[H]/N=C(/N)N[C@H]1[C@H](O)[C@@H](O)[C@H](O[C@@H]2O[C@@H](C)[C@](O)(C=O)[C@H]2O[C@@H]2O[C@@H](CO)[C@H](O)[C@@H](O)[C@@H]2NC)[C@@H](N/C(N)=N\[H])[C@@H]1O	broth dilution	ATCC700603		> 512 µg/mL
CNC(C)C1CCC(N)C(OC2C(N)CC(N)C(OC3OCC(C)(O)C(NC)C3O)C2O)O1 (stereo not drawn)	broth dilution	ATCC13883		2 µg/mL
CCCCCCC#Cc1cncc(-c2nnc(SCc3cc([N+](=O)[O-])cc([N+](=O)[O-])c3)n2CCCN)c1	broth dilution	DSM30104		> 64 µg/mL
CC1(C)S[C@@H]2[C@H](NC(=O)[C@H](N)c3ccccc3)C(=O)N2[C@H]1C(=O)O	broth dilution	ATCC43816		172 µM
CCCCCCC#Cc1cncc(-c2nnc(SCc3ccc(Cl)cc3)n2CCCN)c1	broth dilution	DSM30104		32 µg/mL
CCN1CCN(C(=O)N[C@@H](C(=O)N[C@@H]2C(=O)N3[C@@H]2SC(C)(C)[C@@H]3C(=O)O)c2ccccc2)C(=O)C1=O	broth dilution	ATCC43816		4 µg/mL
[H]/N=C(\N/C(=N/[H])NCCCCCCNC(=N)NC(=N)Nc1ccc(Cl)cc1)Nc1ccc(Cl)cc1		ATCC4352		1 µM
CN(C)[C@@H]1C(O)=C(C(N)=O)C(=O)[C@@]2(O)C(O)=C3C(=O)c4c(O)cccc4[C@@](C)(O)[C@H]3C[C@@H]12	broth dilution	ATCC43816		2 µg/mL
CN(C)[C@@H]1C(O)=C(C(N)=O)C(=O)[C@@]2(O)C(O)=C3C(=O)c4c(O)cccc4[C@@](C)(O)[C@H]3C[C@@H]12	broth dilution	ATCC13883		1 µg/mL
C[C@H]1COc2c(N3CCN(C)CC3)c(F)cc3c(=O)c(C(=O)O)cn1c23	broth dilution	ATCC43816		< 0.5 µg/mL
CC1(C)S[C@@H]2[C@H](NC(=O)[C@H](N)c3ccc(O)cc3)C(=O)N2[C@H]1C(=O)O	broth dilution	ATCC13883		> 64 µg/mL
CCCCCCC#Cc1cncc(-c2nnc(SCc3cc([N+](=O)[O-])cc([N+](=O)[O-])c3)n2CCOC2OC(CN)C(O)C2O)c1 (stereo not drawn)	broth dilution	DSM30104		> 64 µg/mL
Cc1onc(-c2ccccc2)c1C(=O)N[C@@H]1C(=O)N2[C@@H]1SC(C)(C)[C@@H]2C(=O)O	broth dilution	ATCC700603		8 µg/mL
C[C@@H](O)[C@H]1C(=O)N2C(C(=O)O)=C(S[C@@H]3CN[C@H](C(=O)N(C)C)C3)[C@H](C)[C@H]12	broth dilution	ATCC43816		< 0.5 µg/mL
CN(C)[C@@H]1C(O)=C(C(N)=O)C(=O)[C@@]2(O)C(O)=C3C(=O)c4c(O)cccc4[C@@](C)(O)[C@H]3C[C@@H]12	broth dilution	ATCC27736	16 h	3.1 µM
O=C(O)c1cn(C2CC2)c2cc(N3CCNCC3)c(F)cc2c1=O	broth dilution	ATCC700603		> 512 µg/mL
CCCCCCC#Cc1cncc(-c2nnc(SCc3ccc([N+](=O)[O-])o3)n2CCCN)c1	broth dilution	DSM30104		> 64 µg/mL
CN(C)c1cc(NC(=O)CNC(C)(C)C)c(O)c2c1C[C@H]1C[C@H]3[C@H](N(C)C)C(O)=C(C(N)=O)C(=O)[C@@]3(O)C(O)=C1C2=O	broth dilution	ATCC43816		< 0.5 µg/mL
